From ChEMBL document CHEMBL4411317 (Bioorg Med Chem, 2019)

Tests used:
[1] = molecular target: Dipeptidyl peptidase 8 (Homo sapiens, UniProt Q6V1X1); test: Inhibition of recombinant full-length human N-terminal GST-tagged DPP8 expressed in Sf9 insect cells using Gly-Pro-AMC as substrate measured at 60 secs interval for 20 mins by fluorescence assay
[2] = molecular target: Dipeptidyl peptidase 9 (Homo sapiens, UniProt Q86TI2); test: Inhibition of recombinant full-length human N-terminal GST-tagged DPP9 expressed in Sf9 insect cells using Gly-Pro-AMC as substrate measured at 60 secs interval for 20 mins by fluorescence assay
Dipeptidyl peptidase 9, sequence (Q86TI2 whole entry): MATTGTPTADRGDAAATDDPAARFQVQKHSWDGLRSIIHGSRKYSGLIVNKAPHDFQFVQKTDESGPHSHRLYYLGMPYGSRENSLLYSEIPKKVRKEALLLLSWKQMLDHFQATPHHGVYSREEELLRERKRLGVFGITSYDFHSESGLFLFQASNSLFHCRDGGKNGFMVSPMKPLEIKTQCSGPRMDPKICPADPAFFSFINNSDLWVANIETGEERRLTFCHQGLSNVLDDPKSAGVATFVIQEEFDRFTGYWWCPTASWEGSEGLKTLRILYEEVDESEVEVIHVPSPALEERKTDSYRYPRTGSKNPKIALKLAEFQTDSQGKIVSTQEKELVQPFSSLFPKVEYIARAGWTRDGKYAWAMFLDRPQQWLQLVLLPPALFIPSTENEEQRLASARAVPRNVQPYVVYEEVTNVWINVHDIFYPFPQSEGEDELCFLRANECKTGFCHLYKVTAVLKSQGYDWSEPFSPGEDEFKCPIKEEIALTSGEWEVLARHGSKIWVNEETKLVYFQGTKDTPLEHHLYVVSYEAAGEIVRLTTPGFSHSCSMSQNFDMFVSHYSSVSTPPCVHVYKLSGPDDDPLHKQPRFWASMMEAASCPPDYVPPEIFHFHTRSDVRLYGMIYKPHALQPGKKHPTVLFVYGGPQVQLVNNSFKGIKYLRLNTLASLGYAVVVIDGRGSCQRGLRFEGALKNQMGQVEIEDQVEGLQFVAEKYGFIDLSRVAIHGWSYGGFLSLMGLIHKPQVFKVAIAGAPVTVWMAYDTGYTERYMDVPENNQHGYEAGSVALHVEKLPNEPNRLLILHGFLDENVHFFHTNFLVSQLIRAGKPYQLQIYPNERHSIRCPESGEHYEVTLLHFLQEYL

[3] = Cytotoxicity against human LO2 cells assessed as cell viability at 100 uM after 48 hrs by MTT assay relative to control; type: cell-based, L02; settings: read-out: Activity
Method in brief: (§1)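 Hepatic LO2 cells grown in DMEM with 10% FBS and antibiotics at 37 °C, 5% CO2; log-phase cells seeded at 1 × 10^4 per well and exposed to compounds for 48 h. MTT (5 mg/mL stock in PBS) added 4 h before end; formazan dissolved in DMSO, absorbance read at 490 nm.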

[4] = Cytotoxicity against human LO2 cells assessed as cell viability at 50 uM after 48 hrs by MTT assay relative to control; type: cell-based, L02; settings: read-out: Activity; method in brief: as §1
[5] = Retention time of the compound in water at 1 uM by LC/MS/MS method; type: physicochemical; settings: buffer
[6] = Retention time of the compound in rat plasma by LC/MS/MS method; type: ADME, cell-free
[7] = Cytotoxicity against human LO2 cells assessed as cell viability at 20 uM after 48 hrs by MTT assay relative to control; type: cell-based, L02; settings: read-out: Activity; method in brief: as §1
[8] = Retention time of the compound in rat plasma at 1 uM by LC/MS/MS method; type: ADME, cell-free
[9] = Drug metabolism in rat plasma assessed as (R)-2-((4-(3-Aminopiperidin-1-yl)-3-(but-2-yn-1-yl)-2,6-dioxo-3,6-dihydropyrimidin-1(2H)-yl)methyl)-6-fluorobenzoic acid hydrochloride formation at 1 uM after 30 mins by LC/MS/MS method; type: ADME, cell-free; settings: 0.5 h
Method in brief: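 Ester prodrug incubated with rat plasma at 37 °C for 0 and 30 min; ester and formed acid quantified by LC/MS/MS.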

[10] = tested on: Mus musculus; test: Hypoglycemic activity in po dosed Kunming mouse assessed as decrease in blood glucose AUC (0 to 120 mins) administered as single dose treated for 30 mins prior to glucose load by OGTT; type: functional, organism-based
Method in brief: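 Male Kunming mice (20±2 g) fasted overnight (12 h), randomized (n = 8), given a single oral dose suspended in water vehicle; oral glucose 3 g/kg 30 min later. Blood sampled at -30, 0, 15, 30, 60 and 120 min; glucose AUC0–120 min versus vehicle, mean ± SEM, one-way ANOVA with Dunnett's test.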

Dipeptidyl peptidase 8, sequence (Q6V1X1 whole entry): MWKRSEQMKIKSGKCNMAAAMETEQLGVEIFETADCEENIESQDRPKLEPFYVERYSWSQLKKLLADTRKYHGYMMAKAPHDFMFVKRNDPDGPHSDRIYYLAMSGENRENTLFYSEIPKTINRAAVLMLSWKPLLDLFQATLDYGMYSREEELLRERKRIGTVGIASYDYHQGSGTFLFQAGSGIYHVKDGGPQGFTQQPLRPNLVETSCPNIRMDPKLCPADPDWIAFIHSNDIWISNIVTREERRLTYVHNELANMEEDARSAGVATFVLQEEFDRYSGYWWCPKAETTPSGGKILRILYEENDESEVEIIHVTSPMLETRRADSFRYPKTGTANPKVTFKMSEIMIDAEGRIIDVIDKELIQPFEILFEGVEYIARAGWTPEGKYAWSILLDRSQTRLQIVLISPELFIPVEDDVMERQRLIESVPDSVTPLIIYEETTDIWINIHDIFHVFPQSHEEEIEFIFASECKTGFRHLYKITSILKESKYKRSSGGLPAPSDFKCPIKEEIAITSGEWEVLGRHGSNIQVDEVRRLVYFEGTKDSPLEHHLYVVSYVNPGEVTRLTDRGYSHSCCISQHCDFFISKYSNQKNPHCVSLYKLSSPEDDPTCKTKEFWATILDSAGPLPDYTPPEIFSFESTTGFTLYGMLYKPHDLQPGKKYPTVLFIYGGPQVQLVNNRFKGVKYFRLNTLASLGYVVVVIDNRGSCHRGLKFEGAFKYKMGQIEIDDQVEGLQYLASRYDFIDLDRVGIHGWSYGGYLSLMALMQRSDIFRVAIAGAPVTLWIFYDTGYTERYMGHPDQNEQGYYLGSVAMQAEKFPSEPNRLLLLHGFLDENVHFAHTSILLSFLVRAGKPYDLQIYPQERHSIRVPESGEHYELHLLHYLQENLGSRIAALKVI

Compound | IC50 [1] [µM] | IC50 [2] [µM] | viability at 48 h, 100 µM [3] [%] | further results
CC#CCn1c(N2CCC[C@@H](N)C2)cc(=O)n(Cc2cc(C#N)ccc2C(=O)O)c1=O | > 100 | > 100 |  | 
CC#CCn1c(N2CCC[C@@H](N)C2)cc(=O)n(Cc2cc(OC)ccc2C(=O)O)c1=O | > 100 | > 100 |  | 
CC#CCn1c(N2CCC[C@@H](N)C2)cc(=O)n(Cc2cccc(F)c2C(=O)O)c1=O |  |  | 70 | viability at 48 h, 50 µM [4]: 90%; Retention_time [5]: 2.03 min; Retention_time [6]: 2 min
COc1cccc2c1C(=O)c1c(O)c3c(c(O)c1C2=O)C[C@@](O)(C(=O)CO)C[C@@H]3O[C@H]1C[C@H](N)[C@H](O)[C@H](C)O1 [DOXORUBICIN] |  |  |  | viability at 48 h, 20 µM [7]: 11%
CC#CCn1c(N2CCC[C@@H](N)C2)cc(=O)n(Cc2cccc(F)c2C(=O)OC)c1=O | > 100 | > 100 | 70 | viability at 48 h, 50 µM [4]: 90%; Retention_time [5]: 5.41 min; Retention_time [8]: 5.41 min; Drug metabolism [9]: Metabolite_Detected; Activity [10]: Dose-dependent effect

Second part, led by results:

IC50 [1] [µM] | IC50 [2] [µM] | Compound | viability at 48 h, 100 µM [3] [%] | further results
> 100 | > 100 | CC#CCn1c(N2CCC[C@@H](N)C2)cc(=O)n(Cc2ccccc2C(=O)O)c1=O |  | 
> 100 | > 100 | CC#CCn1c(N2CCC[C@@H](N)C2)cc(=O)n(Cc2ccc(F)cc2C(=O)O)c1=O |  | 
> 100 | > 100 | CC#CCn1c(N2CCC[C@@H](N)C2)cc(=O)n(Cc2cc(Br)ccc2C(=O)OC)c1=O | 14 | 
> 100 | > 100 | CC#CCn1c(N2CCC[C@@H](N)C2)cc(=O)n(Cc2ccc(Cl)cc2C(=O)O)c1=O |  | 
> 100 | > 100 | CC#CCn1c(N2CCC[C@@H](N)C2)cc(=O)n(Cc2ccc(Br)cc2C(=O)O)c1=O |  | 
> 100 | > 100 | CC#CCn1c(N2CCC[C@@H](N)C2)cc(=O)n(Cc2cc(Br)ccc2C(=O)O)c1=O | 70 | viability at 48 h, 50 µM [4]: 90%
